# Reference: ChEMBL document CHEMBL1240470, “Synthesis and evaluation of some novel dibenzo[b,d]furan carboxylic acids as potential anti-diabetic agents” (Eur J Med Chem, 2010)
# Active and inactive are the calls of the source. The calls are words filed in the database; no cut-off is given here.
# Tests used:
# [1] = molecular target: T1, Tyrosine-protein phosphatase non-receptor type 1 (Homo sapiens, UniProt P18031)
# T1 sequence (P18031 whole entry): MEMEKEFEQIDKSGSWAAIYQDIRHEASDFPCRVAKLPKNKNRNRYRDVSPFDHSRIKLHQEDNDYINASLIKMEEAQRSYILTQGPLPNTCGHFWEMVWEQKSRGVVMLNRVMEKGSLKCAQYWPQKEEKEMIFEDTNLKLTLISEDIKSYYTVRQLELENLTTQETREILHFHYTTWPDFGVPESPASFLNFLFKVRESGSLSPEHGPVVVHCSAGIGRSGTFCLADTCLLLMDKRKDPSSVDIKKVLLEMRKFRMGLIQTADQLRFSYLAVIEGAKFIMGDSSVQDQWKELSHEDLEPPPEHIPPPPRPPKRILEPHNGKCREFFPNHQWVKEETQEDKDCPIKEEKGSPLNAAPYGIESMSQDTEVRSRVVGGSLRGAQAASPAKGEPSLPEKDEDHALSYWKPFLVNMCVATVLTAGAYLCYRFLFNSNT
# [2] = molecular target: T2, Tyrosine-protein phosphatase non-receptor type 2 (Homo sapiens, UniProt P17706); test: Inhibition of human recombinant TCPTP after 30 mins by spectrophotometry
# T2 sequence (P17706 whole entry): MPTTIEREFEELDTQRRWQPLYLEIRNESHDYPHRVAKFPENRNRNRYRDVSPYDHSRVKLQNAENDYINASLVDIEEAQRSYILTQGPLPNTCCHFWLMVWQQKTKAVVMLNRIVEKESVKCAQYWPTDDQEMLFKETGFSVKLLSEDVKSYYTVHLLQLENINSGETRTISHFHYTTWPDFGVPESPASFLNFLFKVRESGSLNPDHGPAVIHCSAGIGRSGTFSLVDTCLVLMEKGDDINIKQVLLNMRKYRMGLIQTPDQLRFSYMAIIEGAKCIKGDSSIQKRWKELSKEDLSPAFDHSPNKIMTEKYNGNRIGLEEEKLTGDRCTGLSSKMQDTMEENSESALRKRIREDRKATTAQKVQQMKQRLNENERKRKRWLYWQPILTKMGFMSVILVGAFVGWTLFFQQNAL
# Procedure, shortened: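 In-house human recombinant enzyme (40 ng) was preincubated with inhibitor (1% DMSO) for 10 min at 37 °C in 25 mM Hepes pH 7.0 containing 3 mM DTT, 0.15 M NaCl, 1 mM EDTA and 0.01% NP-40. Reaction was started with 2.5 mM pNPP and followed at 405 nm for 30 min at 37 °C, then quenched with NaOH. Activity came from a p-nitrophenol standard curve.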
# [3] = molecular target: Receptor-type tyrosine-protein phosphatase F (Homo sapiens, UniProt P10586)
# Receptor-type tyrosine-protein phosphatase F, sequence (P10586 whole entry): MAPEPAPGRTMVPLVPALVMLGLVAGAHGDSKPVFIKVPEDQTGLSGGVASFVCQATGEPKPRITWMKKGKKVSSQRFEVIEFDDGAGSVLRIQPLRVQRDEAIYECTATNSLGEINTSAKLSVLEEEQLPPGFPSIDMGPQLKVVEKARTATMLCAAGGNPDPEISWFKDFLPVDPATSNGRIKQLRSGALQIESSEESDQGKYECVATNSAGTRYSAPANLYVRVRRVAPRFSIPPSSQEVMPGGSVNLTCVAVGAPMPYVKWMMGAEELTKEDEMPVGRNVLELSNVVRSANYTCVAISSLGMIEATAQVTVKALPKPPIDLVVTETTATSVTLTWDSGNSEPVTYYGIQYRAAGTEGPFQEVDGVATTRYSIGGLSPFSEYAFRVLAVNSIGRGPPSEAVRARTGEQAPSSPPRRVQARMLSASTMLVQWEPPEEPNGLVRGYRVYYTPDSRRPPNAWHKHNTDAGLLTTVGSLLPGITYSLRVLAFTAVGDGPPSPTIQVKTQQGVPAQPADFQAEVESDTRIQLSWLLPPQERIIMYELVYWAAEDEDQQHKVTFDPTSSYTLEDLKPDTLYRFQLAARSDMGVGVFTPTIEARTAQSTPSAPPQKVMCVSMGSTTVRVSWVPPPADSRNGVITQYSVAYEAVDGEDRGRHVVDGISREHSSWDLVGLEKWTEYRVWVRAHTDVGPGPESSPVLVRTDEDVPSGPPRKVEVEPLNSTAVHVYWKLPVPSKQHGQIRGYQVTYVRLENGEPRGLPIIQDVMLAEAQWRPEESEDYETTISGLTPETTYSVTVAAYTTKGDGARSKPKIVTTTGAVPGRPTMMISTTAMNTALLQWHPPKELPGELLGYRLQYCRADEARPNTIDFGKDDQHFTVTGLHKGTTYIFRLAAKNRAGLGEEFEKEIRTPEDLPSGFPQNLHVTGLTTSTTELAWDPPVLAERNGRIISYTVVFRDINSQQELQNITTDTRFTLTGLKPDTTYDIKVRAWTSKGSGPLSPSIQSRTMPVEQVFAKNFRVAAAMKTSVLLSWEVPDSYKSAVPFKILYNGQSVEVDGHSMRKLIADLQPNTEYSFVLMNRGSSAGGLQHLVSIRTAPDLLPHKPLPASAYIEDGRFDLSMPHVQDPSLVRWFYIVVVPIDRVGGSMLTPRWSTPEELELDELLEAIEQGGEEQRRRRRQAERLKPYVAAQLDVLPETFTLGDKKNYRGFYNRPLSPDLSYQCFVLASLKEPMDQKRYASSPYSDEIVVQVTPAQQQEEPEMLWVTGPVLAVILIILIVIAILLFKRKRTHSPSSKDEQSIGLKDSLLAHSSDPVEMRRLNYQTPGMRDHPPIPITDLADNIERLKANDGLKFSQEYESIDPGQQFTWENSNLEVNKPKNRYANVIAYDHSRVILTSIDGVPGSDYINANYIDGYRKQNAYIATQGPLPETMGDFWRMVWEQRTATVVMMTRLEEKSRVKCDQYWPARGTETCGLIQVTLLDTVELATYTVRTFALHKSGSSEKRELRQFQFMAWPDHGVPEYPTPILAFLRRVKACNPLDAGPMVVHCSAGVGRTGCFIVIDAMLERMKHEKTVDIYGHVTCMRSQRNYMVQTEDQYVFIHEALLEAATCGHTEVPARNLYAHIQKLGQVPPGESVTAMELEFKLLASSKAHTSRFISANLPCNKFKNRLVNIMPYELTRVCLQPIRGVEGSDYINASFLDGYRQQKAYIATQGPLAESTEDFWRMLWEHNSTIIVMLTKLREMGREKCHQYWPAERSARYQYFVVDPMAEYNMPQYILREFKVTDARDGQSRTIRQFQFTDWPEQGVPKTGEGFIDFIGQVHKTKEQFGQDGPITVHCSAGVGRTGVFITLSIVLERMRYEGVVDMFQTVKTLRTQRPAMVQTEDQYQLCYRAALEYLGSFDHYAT
# Mus musculus [4] = test: Antidiabetic activity in ob/ob mouse assessed as whole blood glucose at 10 mg/kg, ip measured on day 10 (reference value: 138 +/- 8 mg/dL); format: functional; settings: route intraperitoneal
# Mus musculus [5] = species: Mus musculus; settings: 10 mg/kg
# Mus musculus [6] = test: Antidiabetic activity in ob/ob mouse assessed as plasma cholesterol level at 10 mg/kg, ip measured on day 14 (RVb = 193 +/- 4 mg/dL); format: functional; settings: route intraperitoneal
# Mus musculus [7] = test: Antidiabetic activity in ob/ob mouse assessed as fasting plasma glucose at 10 mg/kg, ip measured on day 14 (RVb = 194 +/- 17 mg/dL); format: functional; settings: route intraperitoneal
# Mus musculus [8] = test: Antidiabetic activity in ob/ob mouse assessed as fasting plasma glucose at 10 mg/kg measured on day 14 (RVb = 194 +/- 17 mg/dL)
# Mus musculus [9] = species: Mus musculus; settings: Blood, 10 mg/kg
# Mus musculus [10] = species: Mus musculus; settings: Plasma, 10 mg/kg
# Mus musculus [11] = test: Antidiabetic activity in ob/ob mouse assessed as decrease in body weight at 10 mg/kg, po measured on day 15; format: functional, organism-based; design: dose 10 mg/kg
# Mus musculus [12] = test: Antidiabetic activity in ob/ob mouse assessed as whole blood glucose at 10 mg/kg, po measured on day 10 (reference value: 139 +/- 8 mg/dL)
# Mus musculus [13] = test: Antidiabetic activity in ob/ob mouse assessed as reduction in fed-state whole blood glucose at 10 mg/kg, po measured on day 7; format: functional, organism-based; design: dose 10 mg/kg
SMILES,IC50 [1],IC50 [2],IC50 [3],other results
Cc1nc(-c2ccc(Cl)cc2)sc1OCCc1cc(C(O)(C(=O)O)C(F)(F)F)ccc1OCc1ccccc1 (stereo unspecified),3200 nM,–,–,–
O=C(O)c1cccc2c1oc1ccc(-c3csc(-c4ccc(N5CCCC5)cc4)n3)cc12,82 nM,1660 nM,2990 nM,Activity (Mus musculus [4]): 93 mg/dL; inhibition (Mus musculus [5]): Active; Activity (Mus musculus [6]): 138 mg/dL; Activity (Mus musculus [7]): 93 mg/dL; Activity (Mus musculus [8]): 124 mg/dL; inhibition (Mus musculus [9]): Active; inhibition (Mus musculus [10]): inactive
O=C(O)/C=C/c1cccc(-c2nc(-c3ccc4oc5c(C(=O)O)cccc5c4c3)cs2)c1,551 nM,794 nM,2070 nM,–
O=C(O)c1cccc2c1oc1ccc(-c3csc(-c4cc(Br)c(C(=O)[C@H](Cc5ccccc5)C(=O)O)c(Br)c4)n3)cc12,177 nM,3140 nM,3570 nM,–
CC1CN(c2ccc(-c3nc(-c4ccc5oc6c(C(=O)O)cccc6c5c4)cs3)cc2)CC(C)O1 (stereo unspecified),187 nM,1430 nM,2140 nM,–
O=C(O)c1cccc2c1oc1ccc(-c3csc(-c4cccc(I)c4)n3)cc12,425 nM,1620 nM,2100 nM,–
O=C(O)c1cccc2c1oc1ccc(-c3csc(-c4ccc(N5CCCCC5)cc4)n3)cc12,121 nM,2070 nM,2070 nM,–
O=C(O)c1cccc2c1oc1ccc(-c3csc(-c4ccc(N5CCOCC5)cc4)n3)cc12,280 nM,1630 nM,2940 nM,–
CCc1cc(C[C@H]2NC(=O)CN(CCCCOc3cccc(O)c3C(=O)OC)C2=O)ccc1N(C(=O)C(=O)O)c1ccccc1C(=O)O [OXALYLAMINOBENZOIC ACID],38 nM,136 nM,410 nM,Ki [2]: 65 nM; Ki [1]: 18 nM
CN(CCOc1ccc(CC2SC(=O)NC2=O)cc1)c1ccccn1.O=C(O)/C=C\C(=O)O (stereo unspecified) [ROSIGLITAZONE MALEATE],–,–,–,inhibition (Mus musculus [11]): inactive; Activity (Mus musculus [12]): 90 mg/dL; inhibition (Mus musculus [13]): Active

# Second part, led by results:
IC50 [1],IC50 [2],IC50 [3],SMILES,other results
620 nM,983 nM,1980 nM,O=C(O)/C=C/c1ccc(-c2nc(-c3ccc4oc5c(C(=O)O)cccc5c4c3)cs2)cc1,–
395 nM,1870 nM,–,O=C(O)c1cccc2c1oc1ccc(-c3csc(-c4ccc(I)cc4)n3)cc12,–
257 nM,961 nM,3750 nM,CN(C)c1ccc(-c2nc(-c3ccc4oc5c(C(=O)O)cccc5c4c3)cs2)cc1,–
201 nM,348 nM,2870 nM,O=C(O)c1cccc2c1oc1ccc(-c3csc(-c4ccc([N+](=O)[O-])cc4)n3)cc12,–
185 nM,693 nM,–,Nc1ccc(-c2nc(-c3ccc4oc5c(C(=O)O)cccc5c4c3)cs2)cc1,–
515 nM,730 nM,1320 nM,Cc1ccc(-c2nc(-c3ccc4oc5c(C(=O)O)cccc5c4c3)cs2)cc1,–
388 nM,2100 nM,3250 nM,O=C(O)c1ccc(-c2nc(-c3ccc4oc5c(C(=O)O)cccc5c4c3)cs2)cc1,–
